In ChEMBL document CHEMBL4028909, “Discovery of an Orally Bioavailable Benzofuran Analogue That Serves as a β-Amyloid Aggregation Inhibitor for the Potential Treatment of Alzheimer's Disease” (J Med Chem, 2018):
Activity calls are given as the source filed them. The rule behind the calls is not given here.

Molecular target: Amyloid-beta precursor protein (Homo sapiens) (UniProt P05067)
Assay: Induction of HFIP-pretreated amyloid beta (1 to 42) (unknown origin) disaggregation after 48 hrs by silver staining-based SDS-PAGE analysis
Procedure, shortened: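 Aβ aggregates were incubated with compound for 48 h, with congo red as positive control. Size distribution (monomer, dimer, trimer, high-molecular-weight species) was analysed by SDS-PAGE with silver staining at the start and at the end of incubation.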

Sequence of Amyloid-beta precursor protein (Homo sapiens) (P05067 whole entry): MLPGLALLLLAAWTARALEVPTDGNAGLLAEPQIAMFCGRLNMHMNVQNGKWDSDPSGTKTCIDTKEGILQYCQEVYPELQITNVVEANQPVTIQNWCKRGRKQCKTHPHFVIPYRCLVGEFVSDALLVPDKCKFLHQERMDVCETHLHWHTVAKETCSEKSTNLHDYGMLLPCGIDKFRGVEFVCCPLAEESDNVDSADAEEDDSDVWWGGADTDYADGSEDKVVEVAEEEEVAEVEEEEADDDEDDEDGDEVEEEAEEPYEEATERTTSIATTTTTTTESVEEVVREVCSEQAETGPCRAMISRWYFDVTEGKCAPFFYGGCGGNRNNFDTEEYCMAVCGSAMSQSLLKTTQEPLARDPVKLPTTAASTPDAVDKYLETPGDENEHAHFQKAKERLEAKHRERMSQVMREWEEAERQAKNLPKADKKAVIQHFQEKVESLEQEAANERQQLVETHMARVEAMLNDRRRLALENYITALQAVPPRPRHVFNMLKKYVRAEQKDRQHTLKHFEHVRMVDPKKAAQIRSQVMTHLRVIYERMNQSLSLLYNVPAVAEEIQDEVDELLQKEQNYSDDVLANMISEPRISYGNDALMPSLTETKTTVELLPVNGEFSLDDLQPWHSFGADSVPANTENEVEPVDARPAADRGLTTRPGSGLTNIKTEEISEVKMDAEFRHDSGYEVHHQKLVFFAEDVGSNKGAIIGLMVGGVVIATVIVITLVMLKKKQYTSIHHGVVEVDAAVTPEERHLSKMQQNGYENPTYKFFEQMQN

SMILES: Nc1c(/N=N/c2ccc(-c3ccc(/N=N/c4cc(S(=O)(=O)O)c5ccccc5c4N)cc3)cc2)cc(S(=O)(=O)O)c2ccccc12
- Activity: Active
